# SENP1 inh: blocks the human SENP1 SUMO protease catalytic domain; Q9P0U3; recombinant SENP1 catalytic domain, CyPet-SUMO1-YPet FRET cleavage; inhibition, % at 10 µM; 0.21% of 360,000 active; AID 624204;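 active = inhibition at least 30% at 10 µM, raw YFP signal under a set limit, fluorescence ratio 0.5 to 1.5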;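 also: 0% = enzyme with DMSO and 100% = no enzyme wells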
#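 Test system: recombinant human SENP1 catalytic domain, His6-tagged / Medium: pH 8 Tris buffer with EDTA, NaCl, BME, BSA, NP40, catalase / Also added: SUMO1 FRET substrate flanked by Cypet and Ypet, 25 nM / Times: 50 min reaction at room temperature / Signal: FRET, CFP and YFP emission / Control set: no-enzyme low control and enzyme-plus-DMSO high control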
# SENP6 block: inhibitors of human SENP6 protease. Q9GZR1. Recombinant SENP6 catalytic domain, aminoluciferin luminescence. inhibition, % at 10 µM. 1.8% of 330,000 active;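 active = inhibition above about 50% at the single tested dose, limit read from the data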;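 also: plate controls were DMSO wells with enzyme for no effect and DMSO wells lacking enzyme for full effect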
# Target sequence (Q9GZR1 628-1112 limits assumed): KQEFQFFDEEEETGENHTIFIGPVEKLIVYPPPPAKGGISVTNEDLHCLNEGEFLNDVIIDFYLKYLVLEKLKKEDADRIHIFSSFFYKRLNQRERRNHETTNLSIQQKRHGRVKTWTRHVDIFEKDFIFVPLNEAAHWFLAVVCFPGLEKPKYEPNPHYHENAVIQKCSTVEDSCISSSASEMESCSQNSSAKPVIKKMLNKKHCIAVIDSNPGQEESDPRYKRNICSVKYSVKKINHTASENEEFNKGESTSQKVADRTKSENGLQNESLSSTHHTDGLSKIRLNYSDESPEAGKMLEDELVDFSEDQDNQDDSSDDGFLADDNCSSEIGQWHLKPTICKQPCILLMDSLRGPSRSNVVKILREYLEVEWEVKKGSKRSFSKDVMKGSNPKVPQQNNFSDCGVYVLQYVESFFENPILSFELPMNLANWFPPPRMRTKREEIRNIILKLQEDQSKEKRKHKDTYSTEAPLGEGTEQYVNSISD
# SENP8 block-1: blocks human SENP8 cleavage of Nedd8 substrate | recombinant SENP8, Nedd8 substrate fluorescence | inhibition, % at 20 µM | 0.64% of 360,000 active | AID 602440; in the data active = inhibition mostly above about 40%, no sharp cut-off; inactive = mostly below about 27%
# SENP8 block-2: SENP8 protease inhibition. Q96LD8. purified SENP8, Z-RLRGG-aminoluciferin cleavage, luminescence. inhibition, % at 10 µM. 1.2% of 330,000 active. AID 2540; in the data active = inhibition above about 50%
# SENP7 block: inhibitors of human SENP7 protease | Q9BQF6 | recombinant SENP7, Z-RLRGG-aminoluciferin luminescence, 40 min | inhibition, % at 5 µM | 1.5% of 330,000 active | AID 434973;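 active = inhibition above about 50% at the single test dose, limit read from the data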;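 also: plate controls were DMSO with enzyme for no effect and no enzyme buffer wells for full effect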
# SENP8 confirm: confirmation of human SENP8 protease inhibitors; shares compounds with SENP7 block; Recombinant SENP8, Z-RLRGG-aminoluciferin luminescence, 60 min; inhibition, % at 12.5 µM; 40% of 6,200 active; AID 488912;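 active = mean inhibition across replicates above about 50%, limit read from the data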
# SENP6 conf: confirmation of human SENP6 protease inhibitors | 58% of 6,200 active | shares compounds with SENP7 block | inhibition, % at 12.5 µM | recombinant SENP6, Z-RLRGG-aminoluciferin luminescence | AID 488915
# SENP7 conf: confirmation of human SENP7 protease inhibitors. shares compounds with SENP7 block. inhibition, % at 12.5 µM. AID 488917. 69% of 6,200 active. recombinant SENP7, Z-RLRGG-aminoluciferin luminescence, 40 min
# Casp3 SENP sel: selectivity test for SENP inhibitors: human caspase-3 inhibition; shares compounds with SENP7 block; purified caspase-3, Z-DEVD-aminoluciferin luminescence, 60 min; inhibition, % at 12.5 µM; 60% of 6,200 active; AID 488918;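 active = mean inhibition above about 50%, limit read from the data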;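 also: plate controls were enzyme with DMSO for no effect and wells without caspase-3 for full effect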
# SENP luc ctr: luminescence interference (SENP counter-screen) | 39% of 6,200 active | shares compounds with SENP7 block | Pre-incubated SENP8/Z-RLRGG-aminoluciferin, luciferase luminescence interference | AID 488919 | inhibition, % at 12.5 µM;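 active = mean inhibition above about 50% when retested at one dose, limit read from the data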;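 also: plate controls were DMSO wells with completed reaction for no effect and substrate without enzyme for full effect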
# Numbers without * were called inactive; / = no result given. An excerpt weighted towards active compounds, which were near 2.5% of everything screened.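 The calls were made as follows, unless noted: active = mean inhibition above about 50% in the one-dose retest (limit read from the data); inactive = the rest.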
SMILES,SENP1 inh,SENP6 block,SENP8 block-1,SENP8 block-2,SENP7 block,SENP8 confirm,SENP6 conf,SENP7 conf,Casp3 SENP sel,SENP luc ctr
O=Cc1c[nH]c2ccc(S(=O)(=O)N3CCCCC3)cc12,-1.5,/,12.3,/,/,/,/,/,/,/
N/C(=N\N=C\c1ccc2c(c1)OCO2)c1nonc1N,-0.8,94.9*,15.8,94.7*,98.2*,95.2*,96.1*,101.3*,96.2*,64.0*
CCOc1ccc(/C=C/C(=O)c2ccccc2)cc1,-6.4,75.9*,-5.3,70.1*,83.4*,-23.8,82.7*,87.9*,33.3,80.1*
CC(C)NC1=C(Cl)C(=O)c2ccccc2C1=O,-1.9,55.9*,51.7*,33.6,-6.7,15.3,45.1,13.9,26.5,4.9
CN(C)CCOc1ccc2c(c1)C(=O)C(=Cc1ncc([N+](=O)[O-])n1C)C2,2.2,/,19.5,/,/,/,/,/,/,/
Cc1ccc(NC(=O)c2ccc3c(c2)OCCO3)nc1,0.7,55.9*,3.5,25.8,53.6*,48.5,46.2,81.1*,80.7*,60.4*
O=C(c1cc(-c2ccco2)on1)N1CCOCC1,-1.4,5.2,9.8,9.8,4.7,/,/,/,/,/
Cc1nnc(SCC(=O)Nc2sccc2C#N)s1,-2.9,11.9,-3.4,3.5,-4.5,/,/,/,/,/
O=[N+]([O-])c1ccc(-c2n(-c3ccccn3)c3ccccc3[n+]2-c2ccccn2)cc1,3.0,-13.0,5.5,-8.0,1.0,/,/,/,/,/
O=C(O)Cc1cn(Cc2ccc(F)cc2)c2ccccc12,1.4,0.0,0.6,1.9,3.6,/,/,/,/,/
C(=C\c1nc2ccccc2[nH]1)/c1ccccc1,-1.4,94.5*,-261.3,96.8*,100.0*,98.2*,99.3*,102.9*,97.7*,91.9*
COc1ccc(Cl)cc1NC(=O)CCNC(=O)OCc1ccccc1,2.5,-0.9,7.7,-3.1,0.3,/,/,/,/,/
CCN1CCC(N2CCN(c3ccc(Cl)cc3)CC2)CC1,/,78.4*,/,1.1,1.7,-11.8,-10.3,-9.1,4.8,-0.2
O=C(Nc1ccncc1)Nc1cccc(Cl)c1Cl,0.5,14.6,3.3,-1.9,-4.3,/,/,/,/,/
NS(=O)(=O)c1ccc(CCNCC(=O)NCc2ccccc2Cl)cc1,-2.2,-35.8,3.0,0.4,-2.6,/,/,/,/,/
Cc1cccc(C)c1-n1nnnc1C(c1ccnc2ccccc12)N(C)Cc1ccc(Cl)c(Cl)c1 (stereo not drawn),1.7,/,19.4,/,/,/,/,/,/,/
Cc1ccc(C2=C/C(=C/c3cccs3)C(=O)O2)cc1,-40.8,74.2*,10.3,33.8,70.8*,-10.3,-2.4,5.1,19.4,4.2
c1ccc(N=Nc2ccc3cccccc2-3)cc1,3.7,54.1*,24.3,45.0,67.7*,56.4*,68.3*,86.4*,33.7,49.1
C/C(=N\OC(=O)c1ccc(Cl)c(Cl)c1)c1sc(C)nc1C,2.0,51.3*,19.1,29.5,48.7,21.9,16.6,32.7,34.7,3.2
COc1ccc(-c2cc(C(=O)N3CCCC3)no2)cc1,4.4,73.7*,5.4,49.7,53.3*,49.0,51.8*,86.3*,80.0*,38.9
COc1ccc(-c2cc(C(=O)N3CCc4ccccc4C3)no2)cc1,6.0,6.4,23.2,-8.8,2.2,/,/,/,/,/
O=C(Nc1ccccc1Cl)c1ccc(C(=O)Nc2ccccc2Cl)cc1,0.2,/,-103.8,/,/,/,/,/,/,/
